Assay results taken from ChEMBL document CHEMBL1275524, “Activities of antifungal agents against yeasts and filamentous fungi: assessment according to the methodology of the European Committee on Antimicrobial Susceptibility Testing” (2008).
≈ marks a conversion by molar mass, not a printed value.

Assays:
[1] = test system: Rhizomucor; assay: Antifungal activity against Rhizomucor species by EUCAST method; type: functional; conditions: read-out: MEC
In short: (§1)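 Broth microdilution following the EUCAST reference procedure for spore-forming moulds, in flat-bottom plates with RPMI 1640 plus 2% glucose. Inoculum was 2 × 10^5 to 5 × 10^5 CFU/ml. MICs were read visually at 24 and 48 h as 100% growth reduction versus a drug-free control for polyenes and azoles. MEC was used for caspofungin. Tests were run in duplicate and repeated twice.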

[2] = test system: Rhizopus arrhizus; assay: Antifungal activity against Rhizopus oryzae by EUCAST method; type: functional; conditions: read-out: MEC; in short: as §1
[3] = test system: Candida albicans; assay: Antifungal activity against Candida albicans by EUCAST method; type: functional
In short: (§2)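 Broth microdilution in flat-bottom plates in RPMI 1640 with 2% glucose; inoculum 0.5 × 105 to 2.5 × 10^5 CFU/ml. MICs were read spectrophotometrically at 24 h. AMB endpoint: ≥90% growth reduction vs drug-free control well. Azole and CPF endpoint: 50% reduction in optical density. MFC was taken as the lowest concentration giving 99% killing.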

[4] = Antifungal activity against Rhizopus microsporus var. oligosporus; type: functional; in short: as §1
[5] = test system: Curvularia lunata; assay: Antifungal activity against Curvularia lunata by EUCAST method; type: functional; conditions: read-out: MEC
In short: (§3)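 Dematiaceous fungi were tested by the EUCAST spore-forming mold reference procedure: flat-bottom microdilution plates, RPMI 1640 plus 2% glucose, inoculum 2 × 105 to 5 × 10^5 CFU/ml. Endpoints were read visually at 24 and 48 h. Polyenes and azoles: 100% growth reduction vs drug-free control. CPF: minimum effective concentration. Run in duplicate and repeated twice.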

[6] = test system: Fusarium solani; assay: Antifungal activity against Fusarium solani by EUCAST method; type: functional; conditions: read-out: MEC
[7] = test system: Cryptococcus gattii; assay: Antifungal activity against Cryptococcus neoformans var. gattii by EUCAST method; type: functional, Cryptococcus bacillisporus
In short: (§4)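 EUCAST yeast microdilution, modified for nonfermentative yeasts: plates were sealed and agitated at 350 rpm and 30°C for 48 h.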

[8] = test system: Mucor hiemalis; assay: Antifungal activity against Mucor hiemalis; type: functional
[9] = test system: Cunninghamella; assay: Antifungal activity against Cunninghamella species; type: functional
[10] = test system: Mucor; assay: Antifungal activity against Mucor species by EUCAST method; type: functional; conditions: read-out: MEC
[11] = Antifungal activity against Cryptococcus neoformans var. neoformans by EUCAST method; type: functional; conditions: Cryptococcus deneoformans; in short: as §4
[12] = test system: Fusarium oxysporum; assay: Antifungal activity against Fusarium oxysporum; type: functional
[13] = test system: Rhizomucor; assay: Antifungal activity against Rhizomucor species; type: functional
[14] = test system: Saccharomyces cerevisiae; assay: Antifungal activity against Saccharomyces cerevisiae; type: functional
In short: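 Broth microdilution following EUCAST for fermentative yeasts, in flat-bottom plates with RPMI 1640 plus 2% glucose. Inoculum was 0.5 × 10^5 to 2.5 × 10^5 CFU/ml. End points were read spectrophotometrically at 24 h: ≥90% growth reduction versus a drug-free control for amphotericin B, and 50% OD reduction for azoles and caspofungin. MFC was the lowest concentration giving 99% killing.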

[15] = test system: Rhizopus arrhizus; assay: Antifungal activity against Rhizopus oryzae; type: functional; in short: as §1
[16] = test system: Clavispora lusitaniae; assay: Antifungal activity against Candida lusitaniae; type: functional; in short: as §2
[17] = test system: Aspergillus flavus; assay: Antifungal activity against Aspergillus flavus by EUCAST method; type: functional
[18] = test system: Lomentospora prolificans; assay: Antifungal activity against Scedosporium prolificans; type: functional; in short: as §1
[19] = test system: Aspergillus fumigatus; assay: Antifungal activity against Aspergillus fumigatus by EUCAST method; type: functional
[20] = test system: Saccharomyces cerevisiae; assay: Antifungal activity against Saccharomyces cerevisiae by EUCAST method; type: functional
In short: (§5)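 EUCAST broth microdilution for yeasts in flat-bottom plates, RPMI 1640 with 2% glucose, inoculum 0.5 × 105 to 2.5 × 10^5 CFU/ml. […] MFC is the lowest concentration giving 99% killing.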

[21] = test system: Fusarium oxysporum; assay: Antifungal activity against Fusarium oxysporum by EUCAST method; type: functional; conditions: read-out: MEC
[22] = test system: Candida albicans; assay: Antifungal activity against Candida albicans; type: functional; in short: as §2
[23] = test system: Meyerozyma guilliermondii; assay: Antifungal activity against Candida guilliermondii; type: functional; in short: as §2
[24] = test system: Absidia; assay: Antifungal activity against Absidia species; type: functional
[25] = test system: Meyerozyma guilliermondii; assay: Antifungal activity against Candida guilliermondii by EUCAST method; type: functional; in short: as §2
[26] = Antifungal activity against Rhinocladiella aquaspersa by EUCAST method; type: functional; in short: as §3
[27] = test system: Absidia; assay: Antifungal activity against Absidia species by EUCAST method; type: functional; conditions: read-out: MEC
[28] = test system: Trichosporon asahii; assay: Antifungal activity against Trichosporon asahii; type: functional
In short: (§6)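 Nonfermentative yeasts were tested by the EUCAST microdilution recommendations with one change: plates were sealed and agitated at 350 rpm and 30°C for 48 h.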

[29] = test system: Pichia kudriavzevii; assay: Antifungal activity against Candida krusei; type: functional; in short: as §5
[30] = test system: Curvularia australiensis; assay: Antifungal activity against Bipolaris australiensis by EUCAST method; type: functional; conditions: read-out: MEC; in short: as §3
[31] = test system: Trichosporon inkin; assay: Antifungal activity against Trichosporon inkin by EUCAST method; type: functional; in short: as §6
[32] = test system: Lichtheimia corymbifera; assay: Antifungal activity against Absidia corymbifera by EUCAST method; type: functional; conditions: read-out: MEC
[33] = test system: Cunninghamella; assay: Antifungal activity against Cunninghamella species by EUCAST method; type: functional; conditions: read-out: MEC
[34] = test system: Candida tropicalis; assay: Antifungal activity against Candida tropicalis by EUCAST method; type: functional; in short: as §2
[35] = test system: Aspergillus flavus; assay: Antifungal activity against Aspergillus flavus; type: functional
[36] = test system: Mucor; assay: Antifungal activity against Mucor species; type: functional

With `CC[C@H](C)C[C@H](C)CCCCCCCCC(=O)N[C@H]1C[C@@H](O)[C@@H](NCCN)NC(=O)[C@@H]2[C@@H](O)CCN2C(=O)[C@H]([C@H](O)CCN)NC(=O)[C@H]([C@H](O)[C@@H](O)c2ccc(O)cc2)NC(=O)[C@@H]2C[C@@H](O)CN2C(=O)[C@H]([C@@H](C)O)NC1=O` [CASPOFUNGIN] the minimal effective concentration [1] was greater than 8 µg/mL, the minimal effective concentration [2] was greater than 8 µg/mL and the MIC [3] was 0.14 µg/mL (≈ 0.128 µM). For the same compound, the MFC [4] was greater than 8 µg/mL, the minimal effective concentration [5] was greater than 8 µg/mL and the minimal effective concentration [6] was greater than 8 µg/mL. For the same compound, the MIC [7] was 5.33 µg/mL (≈ 4.88 µM), the MFC [8] was greater than 8 µg/mL and the MFC [9] was greater than 8 µg/mL. For the same compound, the minimal effective concentration [10] was greater than 8 µg/mL, the MIC [11] was 2.04 µg/mL (≈ 1.87 µM) and the MFC [12] was greater than 8 µg/mL. The MFC [13] was greater than 8 µg/mL, the MFC [14] was 4 µg/mL (≈ 3.66 µM) and the MFC [15] was greater than 8 µg/mL. For the same compound, the MFC [16] was 4 µg/mL (≈ 3.66 µM), the MIC [17] was 0.28 µg/mL (≈ 0.256 µM) and the minimal effective concentration ([17]; read-out: MEC) was 0.25 µg/mL. The MFC [18] was greater than 8 µg/mL, the MIC [19] was 0.45 µg/mL (≈ 0.412 µM) and the minimal effective concentration ([19]; read-out: MEC) was 0.25 µg/mL. For the same compound, the MIC [20] was 1.3 µg/mL (≈ 1.19 µM), the minimal effective concentration [21] was greater than 8 µg/mL and the MFC [22] was 0.15 µg/mL (≈ 0.137 µM). It also gave an MFC [23] greater than 2 µg/mL, an MFC [24] greater than 8 µg/mL and an MIC [25] of 0.68 µg/mL (≈ 0.622 µM). The MEC [26] was greater than 8 µg/mL, the minimal effective concentration [27] was greater than 8 µg/mL and the MFC [28] was greater than 8 µg/mL. For the same compound, the MFC [29] was 2 µg/mL (≈ 1.83 µM), the minimal effective concentration [30] was greater than 8 µg/mL and the MIC [31] was 5.33 µg/mL (≈ 4.88 µM). The minimal effective concentration [32] was greater than 8 µg/mL, the minimal effective concentration [33] was greater than 8 µg/mL and the MIC [34] was 0.34 µg/mL (≈ 0.311 µM). The MFC [35] was greater than 8 µg/mL and the MFC [36] was greater than 8 µg/mL.
